A selection: hits, their analogues and other compounds. The true share with any hit is near 4.9%.
APP 5'UTR act = APP 5'UTR luciferase reporter activation | SH-SY5Y APP 5'UTR luciferase reporter, luminescence; zero percent = DMSO vehicle wells | 190,000 compounds, 1% hits | activation, % at 2 µM;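 active means activation above a set limit, based on mean plus 3 SD of controls, cut at about 140% in these data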
STAT1 act = STAT1 signaling activation; NIH 3T3 STAT1-luciferase reporter, IFN-gamma, luminescence; 100% = IFN-gamma alone, no compound; activation (% of control), % at 5.5 µM; 200,000 compounds, 2.6% hits;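 active means activation above the screen-wide mean activation plus 3 SD, cut at about 130% in these data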;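 further: raw ratio to IFN-gamma control signal so 100% means no change and 0% no light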
NF-kB expr up = compounds increasing NF-kB expression in human neuronal cells | 190,000 compounds, 1.6% hits | NF-kB reporter expression; stronger effect = higher value | fold change at 12.5 µM | AID 1239; in the data active means fold change above about 3.3
STAT3 inh = reduces IL-6 driven STAT3 reporter signal | inhibition, % at 5.5 µM | U3A cells, IL-6 STAT3-luciferase reporter, luminescence; host cell line lacks STAT1 | 190,000 compounds, 0.89% hits;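 active means inhibition above the mean inhibition across all screened compounds plus 3 SD, cut at about 44% in these data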;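 further: 0% = DMSO only wells and 100% = 100 µM nifuroxazide control wells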
STAT1 blocker = inhibitors of IFN-gamma induced STAT1 signaling | NIH 3T3 STAT1-luciferase reporter, luminescence | inhibition, % at 5.5 µM | 200,000 compounds, 0.35% hits | AID 920;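 active means inhibition above a set limit, the mean inhibition across all tested compounds plus 3 SD, cut at about 34% in these data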;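 further: 0% = IFN-gamma with DMSO and 100% = IFN-gamma with 300 µM nifuroxazide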
STAT3 activator = STAT3 signaling activation | U3A cells, IL-6 STAT3-luciferase reporter, luminescence; 100% = signal with IL-6 EC80 alone | activation (% of control), % at 5.6 µM | 190,000 compounds, 0.91% hits;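 active means activation above the screen-wide mean of compound activation plus 3 SD, cut at about 130% in these data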;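 further: 0% = background luminescence of wells with medium and substrate only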
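system = STAT3-luciferase reporter U3A cells | reagent = IL-6 stimulus at 33 ng/mL final | timing = 1 h compound pre-exposure, 6 h IL-6 stimulation, 37 °C | measured by = luminescence | evaluation = % activation versus median of IL-6-stimulated wells | control set = IL-6-only wells as 100% reference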
* hit, by the source's call; . = no result shown.

SMILES	APP 5'UTR act	STAT1 act	NF-kB expr up	STAT3 inh	STAT1 blocker	STAT3 activator
CCc1ccc(OCC(=O)Nc2ccc(N3CCN(S(C)(=O)=O)CC3)cc2)cc1	1	97	1.4	8	1	98
Cc1c(Cl)cccc1NC(CC(=O)c1ccccc1)C(=O)OCC(=O)c1cccs1 (configuration not stated)	9	98	1	-23	2	121
COc1ccc(OCc2cccc(C(=O)NN)c2)cc1	80	43	2.5	98*	65*	19
COc1ccc(OC)c(N/C(C)=C/C(=O)c2ccccc2)c1	77	134*	1.1	-8	-38	107
O=C(N/N=C/c1ccccn1)c1ccc(N/N=C/c2ccccn2)cc1	48	104	0.89	19	-3	88
Cc1ccc(-n2c(C)nn(CCOc3ccccc3)c2=O)cc1	58	134*	2.2	-7	-40	110
O/N=C/c1ccccc1OCc1ccccc1Cl	2	97	1.2	20	3	92
O=C1CCCCC1C(=O)c1cn(-c2ccc(Cl)c(Cl)c2)nn1 (configuration not stated)	19	129*	1.8	12	-33	99
O=C(O)CN1C(=O)C2C3CC(C2C1=O)C1C(c2ccc(F)cc2)c2sc(=O)[nH]c2SC31 (configuration not stated)	-5	104	1.1	3	-6	101
Cn1c(=NC(=O)c2ccco2)sc2ccccc21	156*	119	4.6*	-10	-19	117
Cc1cccc(-n2ncc3c(N)ncnc32)c1	-1	111	1.8	15	-10	93
COc1c(Cl)cc(Cl)cc1/C=C/C(=O)c1ccc(NC(=O)c2cccs2)cc1	-11	109	5.7*	-14	-10	111
CCS(=O)(=O)N1Cc2ccccc2CC1C(=O)Nc1nccs1 (configuration not stated)	81	133*	1.7	-21	-36	118
Clc1ccc(C2=NN=C3COc4ccccc4N3C2)cc1	19	100	1.4	-3	0	103
O=C(NCCc1ccccc1)c1nc2c(nnn2Cc2ccccc2Cl)c(=O)[nH]1	14	106	1.1	-38	-7	133*
CCOC(=O)c1sc(=NC(=O)c2cccs2)n(C)c1C	141*	133*	5.4*	-24	-36	128
Cc1nn(-c2ccccc2)c(N)c1C(O)(C(F)(F)F)C(F)(F)F	-3	93	0.93	6	8	97
CN(C(=O)COC(=O)C1CCN(S(=O)(=O)c2cccs2)CC1)c1ccccc1	6	96	1.1	1	4	104
CCOC(=O)N1CCN(c2nc(C)cc(C(F)(F)F)n2)CC1	24	89	4.9*	18	10	88
CCN(CC)CCn1c(NCc2nc3ccccc3n2Cc2ccccc2)nc2ccccc21	9	97	0.74	-8	3	112
C=CCn1c(SCC(=O)Nc2ncc(Cc3ccc(Br)cc3)s2)nnc1-c1ccncc1	-6	98	1.3	10	2	96
C=CCn1c(C)cc(C(=O)COc2ncnc3sccc23)c1C	182*	107	2.8	42	-7	71
O=C(CC(SCCO)c1ccc2c(c1)OCO2)c1cccs1 (configuration not stated)	69	132*	3.2	-3	-34	108
c1ccc(Sc2cnc3ccccc3n2)cc1	38	134*	1.6	-12	-36	110
CCC(=O)N(Cc1ccc(S(N)(=O)=O)cc1)C1CC(=O)N(c2ccccc2)C1=O (configuration not stated)	12	98	1.1	8	1	95
SMILES	APP 5'UTR act	STAT1 act	NF-kB expr up	STAT3 inh	STAT1 blocker	STAT3 activator
O=C(Nc1ccc(N2CCCCC2)cc1)c1ccc2ccccc2n1	85	144*	2.5	-27	-48	124
Cc1ccc(Nc2c([N+](=O)[O-])c(=O)oc3ccccc23)cc1	8	89	1.4	5	10	97
COc1ccc(NC(=O)Nc2cc(C)ccc2F)cc1	123	130*	2.6	6	-33	99
COc1ccc(N=Cc2[nH]c3ccccc3c2O)cc1	87	106	1.7	-16	-7	117
O=C1NC(Cc2c[nH]c3ccccc23)C(=O)N1Cc1ccc(CN2C(=O)NC(Cc3c[nH]c4ccccc34)C2=O)cc1 (configuration not stated)	14	90	0.54	-11	9	114
C=CCSc1nn2c(=O)c3ccccc3nc2s1	70	134*	2.6	15	-37	96
COC(=O)c1ccc(OC(=O)CS(=O)c2ccccc2[N+](=O)[O-])cc1 (configuration not stated)	5	71	1.5	-11	31	122
CCC(=O)Nc1cccc(C(=O)OCC(=O)c2ccccc2Cl)c1	10	130*	2.2	-15	-32	118
Fc1ccc(COc2cccc3cccnc23)cc1	39	129*	2	9	-35	97

High-throughput results: PubChem, several laboratories
